This is a sample that favours compounds with a hit; in the whole collection about 4.4% have one here.
Calb FLC – C. albicans growth modulation with fluconazole | C. albicans CaCi-2 (fluconazole-resistant clinical isolate) + fluconazole, Alamar Blue growth, 48 h | growth inhibition, % (test concentration not listed) | actives 0.57% (n = 300,000) | AID 1979;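 active means growth inhibition above about 58% in most replicates, limit read from the data, passing the limit was not always enough; inconclusive means exactly half the replicates above a set limit; inactive means most replicates below a set limit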;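 further: all wells also contain fluconazole at 8 µg/ml as a sub-toxic cotreatment; 0% = median of DMSO wells and 100% = median of geldanamycin control wells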
HSF1 activator – increases HSF-1 driven luciferase reporter signal | NIH3T3-HGL HSF-1 luciferase reporter, MG132, 8 h; 100% = twice DMSO control signal | actives 1.7% (n = 300,000) | activation, % at 9 µM;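 active means mean replicate activation of at least 50% with a set share of replicates each reaching 50%; inconclusive means only one of those two conditions met; inactive means mean below 50% and too few replicates reaching it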;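 further: 0% = median of the neutral control wells and 100% = twice that signal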
T cruzi repl – T. cruzi replication inhibition; T. cruzi beta-gal in NIH3T3, luminescence, 90 h; inhibition, % (no concentration beside the values); actives 1.4% (n = 300,000);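 active means mean inhibition across valid replicates above about 55%, limit read from the data; inconclusive means mean below that limit but half or more replicates reach it; inactive means mean below it, under half of replicates reach it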;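 further: signal also drops with host cell toxicity which is not excluded here; 0% = plate median of DMSO wells and 100% = zero luminescence signal; higher percent means less beta-gal luminescence so fewer parasites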
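System: Mouse NIH/3T3 fibroblasts infected with β-gal-expressing T. cruzi Tulahuen C4 | Quantity: NIH/3T3 cells, 5,000 per well | Reagent: 5000 reporter trypomastigotes per well | Dosing: Compound pinned at 50 nL/well, DMSO | Schedule: 3 h host attachment, then at least 90 h co-culture | Detection: GalScreen luminescence, 60 min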
HIF activator – HIF pathway transcriptional activation | U2OS HRE-luciferase reporter, luminescence; normalized: DMSO 0%, desferrioxamine 100% | activation, % at 7.5 µM (by protocol) | actives 0.32% (n = 300,000) | AID 1910;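 active means mean activation of at least 10% of the iron chelator positive control signal, with at least half of replicates also reaching 10%; inconclusive means mean and replicate majority disagree about reaching 10%; inactive means mean and most replicates under 10%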
HSF1 inh – HSF1 inhibition | NIH3T3-HGL HSE-luciferase, MG132-induced, luminescence 8 h; stronger effect = lower value | actives 0.77% (n = 300,000) | AID 2098 | activity change, negative = inhibition, % at 7.5 µM (by protocol);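 active means more than half of replicate wells show activity change below -50%, luminescence cut by over half; inconclusive means some wells, but at most half, below -50%; inactive means no replicate well below -50%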;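 further: luciferase reports HSF-1 transcriptional activity via heat shock element; 0% = median of DMSO wells and -100% = zero luminescence signal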
The depositor's hits bear a star; ? = inconclusive; . = no result shown.

SMILES | Calb FLC | HSF1 activator | T cruzi repl | HIF activator | HSF1 inh
O=c1cc(NCc2ccccc2)[nH]c(=O)[nH]1 | 2 | -3 | -12 | 0 | -2
COc1cc(CN(C)CC2CCCN(CCc3ccccc3F)C2)cc(Cl)c1OC (stereo not drawn) | 0 | 1 | 58* | -22 | -5
N/C(=N\OC(=O)C1CCCCC1)c1ccc(Br)cc1 | -12 | 57* | -17 | 3 | 17
Cc1csc(NC(=O)Cc2coc3cc(C)c(C(C)C)cc23)n1 | 5 | 28 | 8 | 0 | 1
COc1ccc(-c2nc(CCl)cs2)cc1OC | 0 | 14 | -10 | 1 | -4
CCc1cc2cc(C(=O)Nc3ccccc3F)sc2s1 | -3 | 57* | -9 | 3 | 36
COc1ccc2c(c1)CCc1c-2n[nH]c1C(=O)NCCC(C)C | 0 | 51* | 24 | 1 | 30
CCOc1cc(/C=C\c2[nH]c(=O)[nH]c(=O)c2[N+](=O)[O-])ccc1OC(C)CC (stereo not drawn) | 21 | 64* | -32 | 1 | 41
O=C1CC(NS(=O)(=O)c2cccnc2)CN1c1ccccc1 (stereo not drawn) | 2 | 3 | -7 | 0 | -3
CCC1(C)C(Nc2c(C)cccc2C)=NC(=S)N1c1ccc(NC(C)=O)cc1 (stereo not drawn) | 0 | 3 | 6 | 0 | 6
Cc1cc(C)n2nc(Sc3ncccc3[N+](=O)[O-])nc2n1 | -3 | 17 | -10 | 0 | -7
COC(=O)c1c(NC(=O)Cc2ccccc2)sc2c1CCN(C(C)C)C2 | -4 | -3 | -4 | 0 | -3
COc1cc(/C=C2\SC(=S)N(Nc3ncc(C(F)(F)F)cc3Cl)C2=O)ccc1O | -1 | 72* | 19 | -1 | 66
COc1ccc(C(=O)NCCSC2CCCCC2)cc1 | -25 | 51* | -12 | 2 | 9
Cc1ccc2nc(NCc3ccccc3)[nH]c2c1 | -8 | 233* | -16 | 2 | 146
C=CCNC(=S)Nc1sc2c(c1C#N)CCCC2 | 41 | -62 | -8 | 1 | -54*
CC1CCN(Cc2c(C(=O)N/N=C/c3ccccc3O)nnn2-c2nonc2N)CC1 | 7 | -10 | ? | 31* | -7
O=C(Nc1ccc2c(c1)CCCN2C(=O)c1ccco1)c1cc([N+](=O)[O-])ccc1Cl | 1 | 74* | -26 | -9 | 65
CCOc1ccc(N=Nc2cc(C(C)C)ccc2O)cc1 | 1 | -1 | -3 | 1 | -6
CCOc1ccc(S(=O)(=O)c2c(C(=O)c3ccccc3)cnc3cc4c(cc23)OCCO4)cc1 | 7 | 68* | 71* | 0 | 32
CN(C(=O)c1ccco1)c1nc2c(s1)CCCC2 | 2 | 62* | -4 | 1 | 27
O=C(CCN1C(=O)c2cccc3cccc(c23)C1=O)Nc1ccon1 | -15 | . | -1 | 0 | .
CCCc1cc(=O)oc2cc(C)cc(OC(C)C(=O)NCc3cccnc3)c12 (stereo not drawn) | 1 | 10 | -1 | -1 | -2
O=[N+]([O-])c1cc(Cl)ccc1N1CCCCC1 | -9 | 21 | -14 | 0 | -1
Cc1ccc2oc(=O)n(CCCOc3ccccc3)c2c1 | 6 | 59* | 1 | 4 | 34
SMILES | Calb FLC | HSF1 activator | T cruzi repl | HIF activator | HSF1 inh
Cc1ccc(C(c2cc(Cl)c3cccnc3c2O)N2CCN(C)CC2)cc1 (stereo not drawn) | 88* | 11 | 30 | 3 | -3
CN(C)CCOCCOc1ccc(Cl)cc1Br | ? | -16 | 64* | 0 | -2
O=C(CCC(=O)N1CCN(Cc2ccccc2)CC1)Nc1nnc(C2CCCCC2)s1 | 13 | 8 | 7 | 0 | -2
O=C(COc1ccc(Cl)cc1)Nc1cccc(-c2ccc(N3CCOCC3)nn2)c1 | -5 | 55* | 16 | 3 | 32
CCc1cc2c(SCC#N)ncnc2s1 | -26 | 80* | 10 | 0 | 19
CCOC(=O)Cc1csc(SCC(=O)Nc2cccc(C#N)c2)n1 | -14 | -3 | -1 | 0 | 0
Cc1ccc(-n2c(CNC(=O)c3cccs3)nnc2SCC(=O)NO)cc1 | 3 | -13 | -6 | 0 | -1
Cc1cc2c(c(SCC(=O)NCc3ccccc3Cl)n1)C(=O)OC2 | -7 | 1 | -8 | -1 | 5
COc1ccc(-c2nc(-c3ccc(Br)o3)no2)cc1OC | -6 | 57* | 14 | 2 | 30
Cc1ccc2[nH]c(O)c(N=NC(=O)CCc3ccccc3)c2c1Br | 13 | -5 | 23 | 0 | -11
NS(=O)(=O)c1ccc(N/N=C/c2ccccc2C(=O)O)c([N+](=O)[O-])c1 | -2 | 61* | -19 | -1 | 23
CCCCCN(C(=O)CCC(=O)OCC(=O)N(CC)c1ccccc1)c1c(N)n(CCCC)c(=O)[nH]c1=O | 4 | 58* | -4 | 0 | 25
CC(C)n1cc(/C=N/NC(=O)COc2cccc3cccnc23)c2ccccc21 | 5 | 78* | 15 | 0 | 22
Cc1ccc(O)c(C(=O)c2cnc3c(c2)CN(C)C(=O)N3)c1 | -14 | 73* | -61 | 2 | 61
CCOC(=O)c1sc(=NC(=O)c2cccs2)n(C)c1C | 6 | 53* | 6 | -1 | 29
Clc1ccc(CNC2CCN(Cc3ccccc3)CC2)cc1 | -5 | 81* | 3 | -26 | 40
c1ccc(-c2noc(COc3ccc4c(c3)OCO4)n2)cc1 | 2 | 55* | 5 | 2 | 46
COc1ccc(/C=C/C(=O)Nc2ccccc2C(=O)O)cc1 | -3 | -43 | -11 | -5 | -39
O=C(N/N=C/c1c[nH]c2ccc(Br)cc12)C1CC1 | 4 | -17 | -7 | 0 | 1
COc1cccc(C2CC(c3ccccc3)n3ncnc3N2)c1 (stereo not drawn) | 8 | -82 | 2 | 0 | -77*
COc1ccc(C(=O)N2CCN(C)C(=O)[C@@H]2C)cc1OC1CCN(C(C)C)CC1 | -10 | 9 | -5 | 0 | 0
COc1ccc(OC)c(-c2cc(C(=O)Nc3cc(C)on3)no2)c1 | -13 | -73 | 10 | -1 | -64*
CC(C)[C@H](NC(=O)C1CCN(S(=O)(=O)c2ccc(F)cc2)CC1)C(=O)N1CCCCCC1 | 0 | 0 | 1 | 0 | -1
CC(=O)N(CN1C(=O)c2ccc([N+](=O)[O-])cc2C1=O)c1cccc(C(=O)O)c1 | 0 | -5 | -10 | 0 | -3
Cc1ccc(S(=O)(=O)N2CCN(S(=O)(=O)N3CCCCCC3)CC2)cc1 | 22 | -9 | -1 | 0 | -1
Cc1ccc(C(c2nnnn2C(C)(C)C)N(Cc2ccco2)Cc2cccs2)cc1 (stereo not drawn) | 2 | -19 | 64* | 0 | -20

Compound activity deposited in PubChem by Broad Institute.
